In ChEMBL document CHEMBL1138952 (Bioorg Med Chem Lett, 2006):

Columns and labels:
Coagulation factor X [1] = biological target: Coagulation factor X (Homo sapiens, UniProt P00742); assay: Binding affinity to human f10a
[2] = Activity in human plasma by aPTT assay; format: functional
[3] = biological target: T1, Coagulation factor VII/tissue factor (Homo sapiens) (UniProt P08709+P13726); assay: Activity in human plasma by PT assay; format: functional, cell-free
Outline: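 In vitro clotting assays (PT, aPTT) were run in human plasma.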

[4] = Clearance in dog at 0.5 mg/kg, iv and 0.2 mg/kg, po; format: ADME, organism-based, Canis lupus familiaris; details: in vivo
[5] = (§1) Volume of distribution in dog at 0.5 mg/kg, iv and 0.2 mg/kg, po; format: ADME, organism-based, Canis lupus familiaris; details: in vivo, read-out: Vdss
Outline: (§2)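 Dogs received the compounds as TFA salts in a cassette (N-in-1) format, 0.5 mg/kg intravenously and 0.2 mg/kg orally (n = 2), and pharmacokinetic profiles were determined.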

[6] = (§3) Half life in dog at 0.5 mg/kg, iv and 0.2 mg/kg, po; format: ADME, organism-based, Canis lupus familiaris; details: in vivo; outline: as §2
[7] = Oral bioavailability in dog at 0.5 mg/kg, iv and 0.2 mg/kg, po; format: ADME, organism-based, Canis lupus familiaris; details: in vivo; outline: as §2
[8] = Apparent permeability in Caco-2 cells; format: ADME, cell-based; details: human
[9] = biological target: T1, Coagulation factor VII/tissue factor (Homo sapiens); assay: Activity in rabbit plasma by PT assay; format: functional, cell-free; details: Oryctolagus cuniculus, target entry is the homologue from another species
Prothrombin = Prothrombin (Homo sapiens, UniProt P00734); assay: Binding affinity to thrombin
Trypsin = Trypsin (Homo sapiens, UniProt P07477+P07478+P35030); assay: Binding affinity to trypsin; format: protein assay
[10] = biological target: Vitamin K-dependent protein C (Homo sapiens, UniProt P04070); assay: Binding affinity to aPC
Sequence of Vitamin K-dependent protein C (P04070 43-197 limits assumed): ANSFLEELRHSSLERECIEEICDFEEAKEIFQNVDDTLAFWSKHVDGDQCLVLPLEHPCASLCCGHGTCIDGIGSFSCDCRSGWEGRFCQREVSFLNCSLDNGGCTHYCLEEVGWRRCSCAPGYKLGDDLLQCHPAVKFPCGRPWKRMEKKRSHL
Sequence of Vitamin K-dependent protein C (P04070 212-461 limits assumed): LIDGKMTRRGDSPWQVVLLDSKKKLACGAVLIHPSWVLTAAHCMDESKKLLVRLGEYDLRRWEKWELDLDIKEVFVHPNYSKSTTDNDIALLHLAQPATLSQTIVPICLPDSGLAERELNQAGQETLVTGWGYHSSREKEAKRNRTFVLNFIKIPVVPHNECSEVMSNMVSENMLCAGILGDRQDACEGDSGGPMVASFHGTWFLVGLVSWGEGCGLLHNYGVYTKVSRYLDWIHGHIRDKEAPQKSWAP

Coagulation factor IX = Coagulation factor IX (Homo sapiens, UniProt P00740); assay: Binding affinity to f9a
Sequence of Coagulation factor IX (P00740 47-191 limits assumed): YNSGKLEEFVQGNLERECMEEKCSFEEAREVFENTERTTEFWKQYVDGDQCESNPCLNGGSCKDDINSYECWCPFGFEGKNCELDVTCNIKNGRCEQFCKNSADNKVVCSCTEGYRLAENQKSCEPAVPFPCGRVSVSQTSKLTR
Sequence of Coagulation factor IX (P00740 227-461 limits assumed): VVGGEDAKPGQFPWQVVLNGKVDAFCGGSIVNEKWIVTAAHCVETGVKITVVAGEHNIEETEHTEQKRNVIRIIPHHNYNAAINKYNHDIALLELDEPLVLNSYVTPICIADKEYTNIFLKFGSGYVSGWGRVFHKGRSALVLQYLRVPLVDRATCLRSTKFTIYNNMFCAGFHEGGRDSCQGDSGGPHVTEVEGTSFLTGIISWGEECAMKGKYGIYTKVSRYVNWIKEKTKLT

Coagulation factor VII = biological target: T2, Coagulation factor VII (Homo sapiens, UniProt P08709); assay: Binding affinity to f7a
T2 sequence (P08709 whole entry): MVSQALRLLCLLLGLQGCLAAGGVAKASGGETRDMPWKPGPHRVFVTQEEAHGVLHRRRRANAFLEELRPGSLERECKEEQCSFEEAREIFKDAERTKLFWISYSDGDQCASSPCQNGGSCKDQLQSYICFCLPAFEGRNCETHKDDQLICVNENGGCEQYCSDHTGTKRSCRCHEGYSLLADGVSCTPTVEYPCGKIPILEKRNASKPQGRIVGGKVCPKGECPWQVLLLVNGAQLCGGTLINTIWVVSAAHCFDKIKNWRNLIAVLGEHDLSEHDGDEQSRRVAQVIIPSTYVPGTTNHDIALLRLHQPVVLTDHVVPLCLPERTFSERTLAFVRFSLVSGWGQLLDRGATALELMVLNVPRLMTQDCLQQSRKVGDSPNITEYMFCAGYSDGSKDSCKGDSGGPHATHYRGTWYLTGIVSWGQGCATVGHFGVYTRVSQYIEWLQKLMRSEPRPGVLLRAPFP

Plasminogen = Plasminogen (Homo sapiens, UniProt P00747); assay: Binding affinity to plasmin
Sequence of Plasminogen (P00747 97-580 limits assumed): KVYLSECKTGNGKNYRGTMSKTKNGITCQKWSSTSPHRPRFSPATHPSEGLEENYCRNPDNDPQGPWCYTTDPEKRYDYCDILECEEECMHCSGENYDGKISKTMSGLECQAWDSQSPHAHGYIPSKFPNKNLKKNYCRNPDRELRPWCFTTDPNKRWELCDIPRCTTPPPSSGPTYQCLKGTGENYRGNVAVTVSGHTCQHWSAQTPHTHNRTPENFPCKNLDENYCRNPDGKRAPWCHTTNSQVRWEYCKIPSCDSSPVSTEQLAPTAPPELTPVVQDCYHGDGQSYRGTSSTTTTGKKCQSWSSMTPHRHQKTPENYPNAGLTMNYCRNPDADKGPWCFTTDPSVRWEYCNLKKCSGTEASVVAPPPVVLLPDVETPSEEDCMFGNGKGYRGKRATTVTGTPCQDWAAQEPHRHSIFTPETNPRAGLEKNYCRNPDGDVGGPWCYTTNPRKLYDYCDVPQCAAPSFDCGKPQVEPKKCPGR
Sequence of Plasminogen (P00747 581-810 limits assumed): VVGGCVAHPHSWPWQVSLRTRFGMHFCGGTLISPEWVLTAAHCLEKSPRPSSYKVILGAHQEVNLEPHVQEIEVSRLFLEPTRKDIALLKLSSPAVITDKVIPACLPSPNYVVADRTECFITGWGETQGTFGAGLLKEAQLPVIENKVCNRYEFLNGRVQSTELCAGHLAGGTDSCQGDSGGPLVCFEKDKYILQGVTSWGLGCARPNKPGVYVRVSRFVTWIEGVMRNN

[11] = biological target: Tissue-type plasminogen activator (Homo sapiens, UniProt P00750); assay: Binding affinity to tPA
Sequence of Tissue-type plasminogen activator (P00750 whole entry): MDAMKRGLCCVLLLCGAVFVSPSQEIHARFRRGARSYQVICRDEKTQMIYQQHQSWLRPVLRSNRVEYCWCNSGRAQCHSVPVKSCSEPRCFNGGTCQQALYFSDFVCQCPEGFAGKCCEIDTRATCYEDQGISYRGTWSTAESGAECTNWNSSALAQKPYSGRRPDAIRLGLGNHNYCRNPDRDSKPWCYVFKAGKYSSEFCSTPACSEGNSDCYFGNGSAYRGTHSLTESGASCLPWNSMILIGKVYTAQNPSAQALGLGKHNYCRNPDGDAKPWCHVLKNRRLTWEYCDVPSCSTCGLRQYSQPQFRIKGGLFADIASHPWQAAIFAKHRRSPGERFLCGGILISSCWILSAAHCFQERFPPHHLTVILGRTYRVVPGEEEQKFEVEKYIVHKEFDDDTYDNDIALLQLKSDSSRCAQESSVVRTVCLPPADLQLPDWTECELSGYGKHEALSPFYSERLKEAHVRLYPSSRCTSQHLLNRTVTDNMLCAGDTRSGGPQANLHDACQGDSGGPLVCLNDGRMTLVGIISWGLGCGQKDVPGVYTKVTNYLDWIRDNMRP

[12] = biological target: Urokinase-type plasminogen activator (Homo sapiens, UniProt P00749); assay: Binding affinity to urokinase
Chymotrypsinogen B = Chymotrypsinogen B (Homo sapiens, UniProt P17538); assay: Binding affinity to chymotrypsin
Sequence of Chymotrypsinogen B (P17538 34-164 limits assumed, other chains not shown): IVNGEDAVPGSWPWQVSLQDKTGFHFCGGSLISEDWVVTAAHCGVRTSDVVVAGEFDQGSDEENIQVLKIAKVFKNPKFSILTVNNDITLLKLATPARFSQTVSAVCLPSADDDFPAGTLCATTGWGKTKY
Sequence of Chymotrypsinogen B (P17538 167-263 limits assumed, other chains not shown): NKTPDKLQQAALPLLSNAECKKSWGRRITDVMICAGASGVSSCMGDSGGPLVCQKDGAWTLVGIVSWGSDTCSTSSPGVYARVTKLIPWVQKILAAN

Coagulation factor X [13] = biological target: T3, Coagulation factor X (Oryctolagus cuniculus, UniProt O19045); assay: Binding affinity to rabbit f10a
T3 sequence (O19045 whole entry): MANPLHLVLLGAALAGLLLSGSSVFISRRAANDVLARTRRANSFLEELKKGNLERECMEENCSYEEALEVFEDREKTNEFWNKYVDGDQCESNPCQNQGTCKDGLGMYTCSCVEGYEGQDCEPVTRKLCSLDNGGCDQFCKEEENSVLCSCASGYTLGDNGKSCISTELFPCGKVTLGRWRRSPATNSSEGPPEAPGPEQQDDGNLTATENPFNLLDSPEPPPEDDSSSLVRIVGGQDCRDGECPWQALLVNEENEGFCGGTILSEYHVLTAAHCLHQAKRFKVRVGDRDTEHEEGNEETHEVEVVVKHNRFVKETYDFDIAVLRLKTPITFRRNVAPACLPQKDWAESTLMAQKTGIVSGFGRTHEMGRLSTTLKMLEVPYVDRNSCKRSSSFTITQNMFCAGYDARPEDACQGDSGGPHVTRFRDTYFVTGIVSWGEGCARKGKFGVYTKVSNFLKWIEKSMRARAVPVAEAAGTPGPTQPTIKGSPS

Oryctolagus cuniculus [14] = assay: Inhibition of thrombus formation in iv dosed rabbit arterio-venous shunt model; format: functional, organism-based
[15] = Protein binding in rabbit; format: ADME, Oryctolagus cuniculus; details: plasma, read-out: PPB (converted)
Oryctolagus cuniculus [16] = assay: Inhibition of thrombus formation in rabbit arterio-venous shunt model at 4.6 umol/kg/h, iv; format: functional, organism-based
Canis familiaris [17] = assay: as §1; format: ADME, organism-based, Canis lupus familiaris; details: in vivo; outline: as §2
Canis familiaris [18] = assay: as §3; format: ADME, organism-based, Canis lupus familiaris; details: in vivo; outline: as §2

Sequence of Coagulation factor X (Homo sapiens, UniProt P00742) (P00742 41-179 limits assumed): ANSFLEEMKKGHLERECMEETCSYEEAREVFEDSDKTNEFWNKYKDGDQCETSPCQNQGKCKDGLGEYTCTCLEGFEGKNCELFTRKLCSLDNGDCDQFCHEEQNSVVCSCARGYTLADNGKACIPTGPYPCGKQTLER
Sequence of Coagulation factor X (Homo sapiens, UniProt P00742) (P00742 235-488 limits assumed): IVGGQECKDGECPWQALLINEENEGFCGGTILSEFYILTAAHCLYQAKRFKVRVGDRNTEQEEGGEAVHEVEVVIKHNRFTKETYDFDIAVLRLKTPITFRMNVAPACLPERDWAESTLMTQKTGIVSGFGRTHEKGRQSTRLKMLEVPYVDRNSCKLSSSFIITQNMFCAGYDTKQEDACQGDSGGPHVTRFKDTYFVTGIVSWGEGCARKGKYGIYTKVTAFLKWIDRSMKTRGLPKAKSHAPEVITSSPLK

COC(=O)c1nn(-c2ccc(OC)cc2)c2c(=O)n(-c3ccc(-c4ccccc4S(N)(=O)=O)cc3F)cnc12
Ki (Coagulation factor X [1]): 1.8 nM

COc1ccc(-n2nc(Cn3ncnn3)c3nc(C)n(-c4ccc(-c5ccccc5CN5CCCC5)cc4)c(=O)c32)cc1
Ki (Coagulation factor X [1]): 1.9 nM | 2aPTT [2]: 20.1 µM | 2PT [3]: 6.5 µM

COc1ccc(-n2nc(C#N)c3[nH]c(=O)n(-c4ccc(-c5ccccc5S(C)(=O)=O)cc4F)c(=O)c32)cc1
Ki (Coagulation factor X [1]): 3 nM | 2aPTT [2]: 197 µM

COc1ccc(-n2nc(C(F)(F)F)c3c(C)nn(-c4ccc(-c5ccccc5S(N)(=O)=O)cc4)c(=O)c32)cc1
Ki (Coagulation factor X [1]): 2.8 nM

COc1ccc(-n2nc(C#N)c3ncn(-c4ccc(-c5ccccc5CN5CCCC5)cc4)c(=O)c32)cc1.O=C(O)C(F)(F)F
clearance [4]: 113 mL/min/kg | Vd [5]: 75 L/kg | half-life [6]: 8.3 h | bioavailability [7]: 77% | Papp [8]: 3.1 ×10⁻⁶ cm/s

COc1ccc(-n2nc(C(N)=O)c3ncn(-c4ccc(-c5ccccc5CN5CCCC5)cc4F)c(=O)c32)cc1.O=C(O)C(F)(F)F
clearance [4]: 12.7 mL/min/kg | Vd [5]: 4.9 L/kg | half-life [6]: 5.1 h | bioavailability [7]: 96% | Papp [8]: 15 ×10⁻⁶ cm/s

CCOC(=O)c1nn(-c2ccc(OC)cc2)c2c(=O)n(-c3ccc(-c4ccccc4CN4CCCC4)cc3)cnc12
Ki (Coagulation factor X [1]): 3.8 nM | 2aPTT [2]: 1.8 µM

COc1ccc(-n2nc(C(N)=O)c3ncn(-c4ccc(-c5ccccc5CN5CCCC5)cc4)c(=O)c32)cc1.O=C(O)C(F)(F)F
clearance [4]: 9.17 mL/min/kg | Vd [5]: 3.9 L/kg | half-life [6]: 5.4 h | bioavailability [7]: 94% | Papp [8]: 12 ×10⁻⁶ cm/s

COc1ccc(-n2nc(Cn3cnnn3)c3nc(C)n(-c4ccc(-c5ccccc5CN5CCCC5)cc4)c(=O)c32)cc1
Ki (Coagulation factor X [1]): 1.4 nM

COc1ccc(-n2nc(C#N)c3nc(C)n(-c4ccc(-c5ccccc5CN(C)C)cc4)c(=O)c32)cc1
Ki (Coagulation factor X [1]): 1.8 nM

COc1ccc(-n2nc(C(=O)O)c3ncn(-c4ccc(-c5ccccc5S(N)(=O)=O)cc4)c(=O)c32)cc1
Ki (Coagulation factor X [1]): 38 nM

COc1ccc(-n2nc(C(F)(F)F)cc2C(=O)Nc2ccc(-c3ccccc3S(C)(=O)=O)cc2F)cc1
2aPTT [2]: 104 µM

COc1ccc(-n2nc(C(N)=O)c3ncn(-c4ccc(-c5ccccc5CN5CCCC5)cc4F)c(=O)c32)cc1 [listing 1 of 2 here]
2PT [3]: 3.4 µM | 2PT [9]: 1.6 µM

COc1ccc(-n2nc(C(N)=O)c3ncn(-c4ccc(-c5ccccc5CN5CCCC5)cc4)c(=O)c32)cc1 [listing 1 of 2 here]
2PT [3]: 2.2 µM | 2PT [9]: 1.8 µM

COc1ccc(-n2nc(C(F)(F)F)c3c(C)nn(-c4ccc(-c5ccccc5CN5CCCC5)cc4)c(=O)c32)cc1
Ki (Coagulation factor X [1]): 2.8 nM | 2aPTT [2]: 53 µM | 2PT [3]: 62 µM

CCOC(=O)c1nn(-c2ccc(OC)cc2)c2c(=O)n(-c3ccc(-c4ccccc4CO)cc3)cnc12
Ki (Coagulation factor X [1]): 45 nM

COc1ccc(-n2nc(C#N)c(N)c2C(=O)Nc2ccc(-c3ccccc3S(C)(=O)=O)cc2F)cc1
Ki (Coagulation factor X [1]): 8.4 nM

COc1ccc(-n2nc(C#N)c3ncn(-c4ccc(-c5ccccc5CN5CCCC5)cc4)c(=O)c32)cc1
Ki (Coagulation factor X [1]): 1.7 nM | Ki (Prothrombin): 1100 nM | Ki (Trypsin): > 2500 nM | Ki [10]: 48700 nM | Ki (Coagulation factor IX): > 15000 nM | Ki (Coagulation factor VII): > 15000 nM | Ki (Plasminogen): > 15000 nM | Ki [11]: > 33000 nM | Ki [12]: > 13000 nM | Ki (Chymotrypsinogen B): 2030 nM

COc1ccc(-n2nc(CN)c3ncn(-c4ccc(-c5ccccc5S(N)(=O)=O)cc4)c(=O)c32)cc1
Ki (Coagulation factor X [1]): 22 nM

COc1ccc(-n2nc(C(N)=O)c3ncn(-c4ccc(-c5ccccc5CN5CCCC5)cc4)c(=O)c32)cc1 [listing 2 of 2 here]
2aPTT [2]: 4 µM | Ki (Prothrombin): 1600 nM | Ki (Trypsin): > 4200 nM | Ki [10]: > 76000 nM | Ki (Coagulation factor IX): > 41000 nM | Ki (Coagulation factor VII): > 15000 nM | Ki (Plasminogen): > 15000 nM | Ki [11]: > 33000 nM | Ki [12]: > 13000 nM | Ki (Chymotrypsinogen B): 7930 nM | Ki (Coagulation factor X [13]): 1 nM | ID50 (Oryctolagus cuniculus [14]): 5.5 µmol/kg/h | IC50 (Oryctolagus cuniculus [14]; Oryctolagus cuniculus): 1200 nM | fraction unbound [15]: 0.23

COc1ccc(-n2nc(Cn3ccnc3)c3nc(C)n(-c4ccc(-c5ccccc5CN5CCCC5)cc4)c(=O)c32)cc1
Ki (Coagulation factor X [1]): 2.1 nM

COc1ccc(-n2nc(C#N)c3ncn(-c4ccc(-c5ccccc5CN(C)C)cc4)c(=O)c32)cc1
Ki (Coagulation factor X [1]): 2.1 nM

COc1ccc(-n2nc(C(N)=O)c3ncn(-c4ccc(-c5ccccc5S(N)(=O)=O)cc4)c(=O)c32)cc1
Ki (Coagulation factor X [1]): 1.7 nM | 2aPTT [2]: 8.7 µM

COc1ccc(-n2nc(C(N)=O)c3ncn(-c4ccc(-c5ccccc5CN5CCCC5)cc4F)c(=O)c32)cc1 [listing 2 of 2 here]
Ki (Coagulation factor X [1]): 0.74 nM | 2aPTT [2]: 3.9 µM | Ki (Prothrombin): 1800 nM | Ki (Trypsin): > 2500 nM | Ki [10]: > 76000 nM | Ki (Coagulation factor IX): > 15000 nM | Ki (Coagulation factor VII): > 15000 nM | Ki (Plasminogen): > 15000 nM | Ki [11]: > 33000 nM | Ki [12]: > 13000 nM | Ki (Chymotrypsinogen B): 530 nM | Ki (Coagulation factor X [13]): 1.2 nM | IC50 (Oryctolagus cuniculus [16]): > 1000 nM | inhibition in vivo at 4.6 µmol/kg/h (Oryctolagus cuniculus [16]; iv): 33% | fraction unbound [15]: 0.15

COc1ccc(-n2nc(C(N)=O)c3ncn(-c4ccc(-c5ccccc5CN5CC[C@@H](O)C5)cc4)c(=O)c32)cc1
Ki (Coagulation factor X [1]): 1.5 nM | 2aPTT [2]: 5 µM | 2PT [3]: 3.6 µM

CN(C)Cc1nccn1-c1ccc(NC(=O)c2cc(C(F)(F)F)nn2-c2ccc3onc(N)c3c2)c(F)c1.Cl [RAZAXABAN HYDROCHLORIDE]
2PT [3]: 2.1 µM | Vdss (Canis familiaris [17]): 5.3 L/kg | T1/2 (Canis familiaris [18]): 3.4 h | fraction unbound [15]: 0.07

CCOC(=O)c1nn(-c2ccc(OC)cc2)c2c(=O)n(-c3ccc(-c4ccccc4CN4CCCC4)cc3F)cnc12
Ki (Coagulation factor X [1]): 3.6 nM

COc1ccc(-n2nc(C#N)c3ncn(-c4ccc(-c5ccccc5S(N)(=O)=O)cc4)c(=O)c32)cc1
Ki (Coagulation factor X [1]): 1.9 nM | 2aPTT [2]: 5.8 µM

COC(=O)c1nn(-c2ccc(OC)cc2)c2c(=O)n(-c3ccc(-c4ccccc4S(N)(=O)=O)cc3)cnc12
Ki (Coagulation factor X [1]): 2.8 nM | 2aPTT [2]: 7.1 µM

COc1ccc(-n2nc(C(N)=O)c3ncn(-c4ccc(-c5ccccc5S(N)(=O)=O)cc4F)c(=O)c32)cc1
Ki (Coagulation factor X [1]): 1.2 nM | 2aPTT [2]: 9.8 µM
